Assay results published in ChEMBL document CHEMBL3868624, “Design, synthesis, biological evaluation, and molecular modeling studies of chalcone-rivastigmine hybrids as cholinesterase inhibitors” (Bioorg Med Chem, 2017).
Active and inactive are the calls of the source. The calls are words filed in the database; no cut-off is given here.

Experiments:
[1] = molecular target: T1, Cholinesterase (Homo sapiens, UniProt P06276); experiment: Inhibition of human serum BChE using S-Butyrylthiocholine iodide as substrate at 10 uM preincubated for 15 mins followed by substrate addition by Ellman's method
[2] = Cytotoxicity against human SH-SY5Y cells assessed as cell viability at 25 uM after 48 hrs by MTT assay relative to control; type: toxicity, cell-based; details: read-out: Activity
Method in brief: (§1)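 SH-SY5Y cells seeded at 5×10³ per well and grown 16-18 h, then exposed to 6.25, 12.5, 25, 50 or 100 µM compound for 48 h. MTT (2.5 mg/mL solution) was added for 4 h at 37 °C, 5% CO₂. Formazan was dissolved in DMSO and absorbance read at 490 nm. Viability is relative to control, mean ± SEM of experiments in triplicate.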

[3] = molecular target: T2, Acetylcholinesterase (Homo sapiens, UniProt P22303); experiment: Non-competitive inhibition of human recombinant AChE using acetylthiocholine iodide as substrate preincubated for 15 mins followed by substrate addition by Lineweaver-Burk plot analysis
Method in brief: (§2)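 For kinetics, hAChE (0.004 U/mL) or hBChE (0.002 U/mL) was preincubated 15 min at 37 °C with inhibitor at three concentrations spanning 100-900 nM. DTNB was then added, followed by ATC or BTC at six serial concentrations from 0.125 to 1 mM. A412 was read for 5 min at 1-min intervals. Km and Vmax came from Michaelis-Menten fits, and mechanism from Lineweaver-Burk plots.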

[4] = Cytotoxicity against human SH-SY5Y cells assessed as cell viability at 50 uM after 48 hrs by MTT assay relative to control; type: toxicity, cell-based; details: read-out: Activity; method in brief: as §1
[5] = Cytotoxicity against human SH-SY5Y cells assessed as cell viability at 6.25 uM after 48 hrs by MTT assay relative to control; type: toxicity, cell-based; details: read-out: Activity; method in brief: as §1
[6] = molecular target: T1, Cholinesterase; experiment: Non-competitive inhibition of human serum BChE using S-Butyrylthiocholine iodide as substrate preincubated for 15 mins followed by substrate addition by Lineweaver-Burk plot analysis; method in brief: as §2
[7] = Cytotoxicity against human SH-SY5Y cells assessed as cell viability at 12.5 uM after 48 hrs by MTT assay relative to control; type: toxicity, cell-based; details: read-out: Activity; method in brief: as §1
[8] = molecular target: T1, Cholinesterase; experiment: Inhibition of human serum BChE using S-Butyrylthiocholine iodide as substrate preincubated for 15 mins followed by substrate addition by Ellman's method
Method in brief: (§3)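 Ellman assay in phosphate buffer pH 8.0 (0.08 M Na₂HPO₄/0.02 M NaH₂PO₄). hAChE at 0.004 U/mL or hBChE at 0.002 U/mL was preincubated with compound for 15 min at 37 °C. DTNB and ATC (hAChE) or BTC (hBChE) were added, each 50 µM final. A412 was read over 5 min and inhibition set against no-compound wells. IC50 from a variable-slope fit, mean ± SD of three independent experiments.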

[9] = Cytotoxicity against human SH-SY5Y cells assessed as cell viability at 100 uM after 48 hrs by MTT assay relative to control; type: toxicity, cell-based; details: read-out: Activity; method in brief: as §1
[10] = molecular target: T2, Acetylcholinesterase; experiment: Inhibition of human recombinant AChE using acetylthiocholine iodide as substrate preincubated for 15 mins followed by substrate addition by Ellman's method; method in brief: as §3
[11] = tested on: SH-SY5Y; experiment: Antioxidant activity against t-BHP-induced oxidative stress in human SH-SY5Y cells assessed as inhibition of ROS production at 1 to 5 uM after 24 hrs by DCFH-DA probe based flow cytometric analysis; type: functional, cell-based
Method in brief: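 SH-SY5Y cells seeded at 5×10^4 per well, left 16-18 h, then exposed to compound for 24 h. Cells were washed in PBS and loaded with 5 μM DCFH-DA together with 100 μM t-BHP in PBS, 30 min at 37 °C, 5% CO2. After washing and resuspension, flow cytometry read ex 488/em 525 nm. Value reported as (FIsample−FIblank)/(FIcontrol−FIblank)×100%, untreated cells as control, curcumin as positive control.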

T2 sequence (P22303 whole entry): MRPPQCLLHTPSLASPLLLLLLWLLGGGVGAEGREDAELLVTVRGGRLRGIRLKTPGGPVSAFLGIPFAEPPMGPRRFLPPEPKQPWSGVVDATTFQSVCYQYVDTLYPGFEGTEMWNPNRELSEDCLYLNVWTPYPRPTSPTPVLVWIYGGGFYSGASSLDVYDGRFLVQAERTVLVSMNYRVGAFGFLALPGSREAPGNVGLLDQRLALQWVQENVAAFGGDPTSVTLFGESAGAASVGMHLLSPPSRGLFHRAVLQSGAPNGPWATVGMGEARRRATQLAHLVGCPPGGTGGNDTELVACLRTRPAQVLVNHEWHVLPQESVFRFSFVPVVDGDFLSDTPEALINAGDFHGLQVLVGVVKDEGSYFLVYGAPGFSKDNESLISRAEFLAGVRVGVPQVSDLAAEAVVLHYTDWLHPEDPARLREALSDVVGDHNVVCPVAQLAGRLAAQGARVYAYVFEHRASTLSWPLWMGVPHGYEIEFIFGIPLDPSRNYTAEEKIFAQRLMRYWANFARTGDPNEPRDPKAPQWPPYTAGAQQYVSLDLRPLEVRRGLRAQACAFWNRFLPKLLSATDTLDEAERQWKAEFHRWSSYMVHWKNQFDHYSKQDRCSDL
T1 sequence (P06276 whole entry): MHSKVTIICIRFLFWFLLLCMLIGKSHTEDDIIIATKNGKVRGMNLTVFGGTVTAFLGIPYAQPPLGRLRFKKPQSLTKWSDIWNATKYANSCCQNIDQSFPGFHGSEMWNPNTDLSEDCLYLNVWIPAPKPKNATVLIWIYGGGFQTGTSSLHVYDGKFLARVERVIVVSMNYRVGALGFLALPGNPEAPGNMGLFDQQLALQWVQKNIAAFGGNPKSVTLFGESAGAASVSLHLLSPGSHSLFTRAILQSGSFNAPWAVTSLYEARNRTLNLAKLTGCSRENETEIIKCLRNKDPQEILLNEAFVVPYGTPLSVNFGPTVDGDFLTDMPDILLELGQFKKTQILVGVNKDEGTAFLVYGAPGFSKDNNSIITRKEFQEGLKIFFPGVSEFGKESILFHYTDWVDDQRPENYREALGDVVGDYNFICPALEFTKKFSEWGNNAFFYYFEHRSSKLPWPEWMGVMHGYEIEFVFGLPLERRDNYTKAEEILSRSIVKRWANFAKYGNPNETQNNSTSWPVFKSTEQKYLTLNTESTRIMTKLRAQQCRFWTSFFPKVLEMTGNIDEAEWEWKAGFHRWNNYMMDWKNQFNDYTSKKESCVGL

Compound | inhibition [1] [%] | viability at 48 h, 25 µM [2] [%] | Ki [3] [nM] | viability at 48 h, 50 µM [4] [%] | viability at 48 h, 6.25 µM [5] [%] | Ki [6] [nM] | viability at 48 h, 12.5 µM [7] [%] | IC50 [8] [µM] | viability at 48 h, 100 µM [9] [%] | IC50 [10] [µM] | inhibition [11]
CCN(CC)C(=O)Oc1cccc(C(=O)/C=C/c2ccc(O)cc2)c1 | < 50 | – | – | – | – | – | – | – | – | – | –
COc1ccc(/C=C/C(=O)c2ccc(OC(=O)N(C)C)cc2)cc1 | < 50 | – | – | – | – | – | – | – | – | – | –
CN(C)C(=O)Oc1ccc(/C=C/C(=O)c2cccc(O)c2)cc1 | < 50 | – | – | – | – | – | – | – | – | – | –
CN(C)C(=O)Oc1cc(OC(=O)N(C)C)cc(C(=O)/C=C/c2ccc(O)cc2)c1 | < 50 | – | – | – | – | – | – | – | – | – | –
CCN(C)C(=O)Oc1cc(OC(=O)N(C)CC)cc(C(=O)/C=C/c2ccc(O)cc2)c1 | < 50 | – | – | – | – | – | – | – | – | – | –
COc1ccc(/C=C/C(=O)c2cccc(O)c2)cc1 | < 50 | – | – | – | – | – | – | – | – | – | –
CCN(CC)C(=O)Oc1cccc(C(=O)/C=C/c2ccc(OC)cc2)c1 | < 50 | – | – | – | – | – | – | – | – | – | –
CCN(C)C(=O)Oc1ccc(C(=O)/C=C/c2ccc(O)cc2)cc1 | < 50 | – | – | – | – | – | – | – | – | – | –
CN(C)C(=O)Oc1cccc(C(=O)/C=C/c2ccc(O)cc2)c1 | > 50 | 94.6 | 520 | 71.8 | 102 | 160 | 96.5 to 96.7 | 0.36 | 48.3 | 0.87 | –
CCN(C)C(=O)Oc1cccc(C(=O)/C=C/c2ccc(O)cc2)c1 | > 50 | 49.2 | – | 17.4 | 96.2 | – | 68 | 4.37 | 5.42 | – | –
CCN(C)C(=O)Oc1cccc(C(=O)/C=C/c2ccc(OC)cc2)c1 | > 50 | 85.1 | – | 66.3 | 101 | – | 100 | 3.93 | 0.63 | – | –
CCN(C)C(=O)Oc1cccc(/C=C/C(=O)c2cccc(O)c2)c1 | > 50 | 53 | – | 11.2 | 101 | – | 88.2 | 2.87 | 0.16 | – | –
COc1ccc(/C=C/C(=O)c2cccc(OC(=O)N(C(C)C)C(C)C)c2)cc1 | < 50 | – | – | – | – | – | – | – | – | – | –
CCN(C)C(=O)Oc1ccc(/C=C/C(=O)c2cccc(O)c2)cc1 | > 50 | 67.1 | – | 16.5 | 96.1 | – | 93.9 | 5.6 | 0.81 | – | –
CCN(C)C(=O)Oc1cccc(/C=C/C(=O)c2ccc(O)cc2)c1 | > 50 | 60.2 | – | 16.6 | 95.1 | – | 88.7 | 2.52 | 2.97 | – | –
CN(C)C(=O)Oc1cccc(/C=C/C(=O)c2cccc(O)c2)c1 | > 50 | 57.1 | – | 15.1 | 85.9 | – | 82.6 | 1.91 | 1.03 | – | –
CC(C)N(C(=O)Oc1cccc(C(=O)/C=C/c2ccc(O)cc2)c1)C(C)C | < 50 | – | – | – | – | – | – | – | – | – | –
CN(C)C(=O)Oc1ccccc1C(=O)/C=C/c1ccc(O)cc1 | < 50 | – | – | – | – | – | – | – | – | – | –
CN(C)C(=O)Oc1ccc(/C=C/C(=O)c2ccc(O)cc2)cc1 | > 50 | 60.4 | – | 28.9 | 100 | – | 86.6 | 4.48 | 13.1 | – | –
CCN(C)C(=O)Oc1ccccc1C(=O)/C=C/c1ccc(O)cc1 | > 50 | 64.7 | – | 51.7 | 86 | – | 76.4 | 4.37 to 5.97 | 52.2 | – | –
CN(C)C(=O)Oc1ccc(C(=O)/C=C/c2ccc(O)cc2)cc1 | < 50 | – | – | – | – | – | – | – | – | – | –
CCN(C)C(=O)Oc1ccc(/C=C/C(=O)c2ccc(O)cc2)cc1 | > 50 | 51.5 | – | 22.4 | 91.7 | – | 80.8 | 6.08 | 1.39 | – | –
COc1ccc(/C=C/C(=O)c2cccc(OC(=O)N(C)C)c2)cc1 | > 50 | 74.3 | – | 20 | 101 | – | 95.3 | 3.37 | 0.67 | 8.05 | –
CCN(C)C(=O)Oc1cccc([C@H](C)N(C)C)c1 [RIVASTIGMINE] | – | 86.6 | – | 72.7 | 98.5 | – | 94.7 | – | 56.4 | – | –
COc1ccc(/C=C/C(=O)c2ccc(O)cc2)cc1 | < 50 | – | – | – | – | – | – | – | – | – | –
COc1cc(/C=C/C(=O)CC(=O)/C=C/c2ccc(O)c(OC)c2)ccc1O | – | – | – | – | – | – | – | – | – | – | Active
CN(C)C(=O)Oc1cccc(/C=C/C(=O)c2ccc(O)cc2)c1 | > 50 | 46.2 | – | 11.2 | 83.9 | – | 69.9 | 2.19 | 4.37 | – | –
CCN(C)C(=O)Oc1ccc(C(=O)/C=C/c2ccc(OC)cc2)cc1 | > 50 | 83.2 | – | 52.7 | 95.5 | – | 86.1 | 7.36 | 0.22 | – | –
